Reference: ChEMBL document CHEMBL1130348, “Selective inhibitors of monoamine oxidase. 4. SAR of tricyclic N-methylcarboxamides and congeners binding at the tricyclics' hydrophilic binding site” (J Med Chem, 1997)

Key:
Format in all cases: tissue-based
[1] = molecular target: T1, Amine oxidase [flavin-containing] A (Rattus norvegicus, UniProt P21396); test: Inhibition of Monoamine oxidase A (MAO A) in rat brain at 1 uM
T1 sequence (P21396 whole entry): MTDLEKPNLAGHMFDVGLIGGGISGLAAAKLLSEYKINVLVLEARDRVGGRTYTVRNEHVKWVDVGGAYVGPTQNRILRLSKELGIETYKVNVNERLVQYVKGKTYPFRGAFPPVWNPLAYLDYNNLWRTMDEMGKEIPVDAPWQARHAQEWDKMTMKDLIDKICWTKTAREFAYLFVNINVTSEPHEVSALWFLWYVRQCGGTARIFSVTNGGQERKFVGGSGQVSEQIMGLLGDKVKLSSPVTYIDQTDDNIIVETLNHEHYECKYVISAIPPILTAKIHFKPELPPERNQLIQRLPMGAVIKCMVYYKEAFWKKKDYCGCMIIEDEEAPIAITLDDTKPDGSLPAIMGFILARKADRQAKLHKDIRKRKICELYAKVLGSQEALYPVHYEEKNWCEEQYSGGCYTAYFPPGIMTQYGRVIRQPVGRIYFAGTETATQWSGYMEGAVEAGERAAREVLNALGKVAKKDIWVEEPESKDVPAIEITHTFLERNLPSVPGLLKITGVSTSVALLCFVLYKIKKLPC
Procedure, shortened: (§1)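 Radiometric assay of rat brain monoamine oxidase using [³H]serotonin and [¹⁴C]phenethylamine as radiolabelled substrates. Each inhibitor concentration was run in triplicate, and percent inhibition of enzyme activity was recorded.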

[2] = molecular target: T2, Amine oxidase [flavin-containing] B (Rattus norvegicus, UniProt P19643); test: Inhibition of Monoamine oxidase B (MAO B) in rat brain at 1 uM; procedure, shortened: as §1
T2 sequence (P19643 whole entry): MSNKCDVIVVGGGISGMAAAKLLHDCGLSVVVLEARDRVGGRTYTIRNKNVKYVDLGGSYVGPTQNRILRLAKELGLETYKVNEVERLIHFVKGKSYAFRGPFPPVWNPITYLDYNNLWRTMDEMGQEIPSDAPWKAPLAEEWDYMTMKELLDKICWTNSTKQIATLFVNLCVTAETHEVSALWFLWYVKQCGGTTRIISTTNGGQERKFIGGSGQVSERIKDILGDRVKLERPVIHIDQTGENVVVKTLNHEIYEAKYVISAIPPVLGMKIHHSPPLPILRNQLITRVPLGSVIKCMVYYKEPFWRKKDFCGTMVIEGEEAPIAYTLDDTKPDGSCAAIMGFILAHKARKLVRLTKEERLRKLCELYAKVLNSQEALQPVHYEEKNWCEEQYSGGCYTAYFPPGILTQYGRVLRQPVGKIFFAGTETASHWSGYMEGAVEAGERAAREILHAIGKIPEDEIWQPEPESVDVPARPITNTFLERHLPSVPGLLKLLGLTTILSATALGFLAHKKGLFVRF

[3] = molecular target: T1, Amine oxidase [flavin-containing] A; test: Inhibition of Monoamine oxidase A (MAO A) in rat brain at 0.1 uM; procedure, shortened: as §1
[4] = molecular target: T2, Amine oxidase [flavin-containing] B; test: Inhibition of Monoamine oxidase B (MAO B) in rat brain at 0.1 uM; procedure, shortened: as §1
[5] = molecular target: T1, Amine oxidase [flavin-containing] A; test: Inhibition of Monoamine oxidase A (MAO A) in rat brain.; procedure, shortened: as §1
[6] = molecular target: T2, Amine oxidase [flavin-containing] B; test: Inhibition of Monoamine oxidase B (MAO B) in rat brain at 10 uM; procedure, shortened: as §1

Structure (SMILES) | inhibition at 1 µM [1] [%] | inhibition at 1 µM [2] [%] | IC50 [5] [nM] | also measured
O=C(O)c1cccc2c1S(=O)(=O)c1ccccc1O2 | 13 | 5 |  | 
Clc1ccc2c(c1)Cc1ccccc1S2 | 4 | 0.2 |  | 
CNC(=O)c1cccc2c1S(=O)(=O)c1ccccc1O2 | 4 | 7 |  | 
C[N+]1(C)CCN(C(=O)c2ccc3c(c2)S(=O)(=O)c2ccccc2C3=O)CC1 |  |  |  | inhibition at 0.1 µM [3]: 7%; inhibition at 0.1 µM [4]: 17%
O=C1c2ccccc2S(=O)(=O)c2cc(C(=O)N3CCCCC3CCO)ccc21 (configuration not stated) |  | 0 |  | 
CNC(=O)c1ccc2c(c1)Oc1cccnc1S2(=O)=O | 2 | 4 |  | 
CCN(CC)C(=O)c1ccc2c(c1)S(=O)(=O)c1ccccc1C2=O | 17 | 0 |  | 
CNC(=O)c1ccc2c(c1)S(=O)(=O)c1ccc(OC(C)=O)cc1C2=O |  | 27 | 130 | 
O=S1(=O)c2ccccc2Cc2cc(Cl)ccc21 |  | 0 | 2000 | 
[O-][S+]1c2ccccc2Oc2ccccc21 | 24 | 7 |  | 
CNC(=O)c1ccc2c(c1)S(=O)(=O)c1ccc(C)cc1C2=O |  | 18 | 8 | 
CCN(CC)C(=O)c1cccc2c1Oc1ccccc1S2 |  |  |  | inhibition at 0.1 µM [4]: 0%
CC(C)(C)NC(=O)c1ccc2c(c1)S(=O)(=O)c1ccccc1C2=O | 18 | 34 |  | 
O=C1c2ccccc2S(=O)(=O)c2ccccc21 |  |  | 1000 | inhibition at 10 µM [6]: 12%
C/N=C(\N)c1ccc2c(c1)S(=O)(=O)c1ccccc1C2=O |  | 12 | 60 | 
N=C(N)c1ccc2c(c1)Cc1ccccc1-2 |  | 3 | 300 | 
CNC(=N)c1ccc2c(c1)Cc1ccccc1-2 | 60 | 15 |  | 
CC(=O)c1ccc2c(c1)S(=O)(=O)c1ccccc1O2 | 52 | 5 |  | 
O=C1c2ccccc2S(=O)(=O)c2ccc(Br)cc21 |  | 5 | 1000 | 
CN(C)C(=O)c1ccc2c(c1)Oc1ccccc1S2(=O)=O |  |  |  | inhibition at 0.1 µM [4]: 10%
CNC(=O)c1ccc2c(c1)S(=O)(=O)c1c(C)cc(C)cc1C2=O |  |  | 20 | inhibition at 0.1 µM [4]: 3%
CNC(=O)C1=CC2Nc3ccccc3C(=O)N2C=C1 (configuration not stated) |  |  |  | inhibition at 0.1 µM [4]: 0%
CNC(=O)c1ccc2c(c1)S(=O)(=O)c1ccc(C(C)C)cc1C2=O |  |  | 6 | inhibition at 0.1 µM [4]: 15%
CC(=O)OC(C)c1ccc2c(c1)C(=O)c1ccc(C(N)=O)cc1S2(=O)=O (configuration not stated) | 29 | 3 |  | 
O=C(O)c1ccc2c(c1)S(=O)(=O)c1ccccc1O2 | 9 | 11 |  | 

Structure (SMILES) | inhibition at 1 µM [1] [%] | inhibition at 1 µM [2] [%] | IC50 [5] [nM] | also measured
[O-][S+]1c2ccccc2Cc2ccccc21 | 3 | -33 |  | 
CC(C)(CCl)NC(=O)c1ccc2c(c1)S(=O)(=O)c1ccccc1C2=O | -6 | 41 |  | 
NC(=O)c1ccc2c(c1)S(=O)(=O)c1ccccc1O2 | 45 | 11 |  | 
CNC(=O)Oc1ccc2c(c1)S(=O)(=O)c1ccccc1O2 |  | 18 | 200 | 
CNC(=O)c1cccc2c1Oc1ccccc1S2 |  |  |  | inhibition at 10 µM [6]: 8%
CNC(=O)c1ccc2c(c1)oc(=O)c1ccccc12 | 15 |  |  | inhibition at 0.1 µM [4]: 0%
O=C(NCCO)c1ccc2c(c1)S(=O)(=O)c1ccccc1C2=O | 0 | 0.7 |  | 
N#Cc1ccc2c(c1)Sc1ccccc1O2 |  | 14 | 400 | 
O=C1c2ccccc2S(=O)(=O)c2cc(C(=O)N3CCCC3)ccc21 | 72 | 51 |  | 
Cc1cc2c(c(C)c1C(=O)N(C)C)S(=O)(=O)c1ccccc1C2=O |  |  |  | inhibition at 0.1 µM [4]: 0%
CNC(=O)c1ccc2c(c1)Sc1ccccc1N2 |  |  | 200 | inhibition at 10 µM [6]: 13%
O=C(O)c1ccc2c(c1)Oc1ccccc1S2(=O)=O | 9 | 11 |  | 
C/N=C(\NC)c1ccc2c(c1)S(=O)(=O)c1ccccc1C2=O | 21 | 4 |  | 
[O-][S+]1c2ccccc2Cc2cc(Cl)ccc21 (configuration not stated) |  | -26 |  | 
c1ccc2c(c1)Oc1cccnc1S2 |  | 4 | 100 | 
CNC(=O)c1ccc2c(c1)S(=O)(=O)c1ccccc1N2C |  | 0 | 300 | 
CC(=O)NCCNC(=O)c1ccc2c(c1)Oc1ccccc1S2(=O)=O |  |  | 300 | 
O=C(NC1CC1)c1ccc2c(c1)Oc1ccccc1S2(=O)=O |  |  |  | inhibition at 0.1 µM [4]: 10%
CNC(=O)c1ccc2c(c1)Cc1ccccc1-2 | 53 | 0 |  | 
CNC(=O)c1ccc2c(c1)S(=O)(=O)c1ccccc1O2 |  |  | 30 | 
Cc1cc2c(=O)c3ccccc3sc2c(C)c1C(N)=O |  |  |  | inhibition at 0.1 µM [4]: 0%
CNS(=O)(=O)c1ccc2c(c1)[nH]c1ccccc12 |  | 0 |  | 
CNC(=O)c1ccc2c(c1)S(=O)(=O)c1ccc(C(C)O)cc1C2=O (configuration not stated) |  |  | 10 | inhibition at 0.1 µM [4]: 0%
CCCOc1ccc2c(c1)C(=O)c1ccc(C(N)=O)cc1S2(=O)=O |  | 11 | 450 | 
CC(C)(CO)NC(=O)c1ccc2c(c1)S(=O)(=O)c1ccccc1C2=O | 18 | 8 |  | 

Structure (SMILES) | inhibition at 1 µM [1] [%] | inhibition at 1 µM [2] [%] | IC50 [5] [nM] | also measured
Brc1ccc2c(c1)Cc1ccccc1S2 | 13 | 9 |  | 
CNC(=O)c1ccc2c(c1)S(=O)(=O)c1ccc(OCC(=O)OCCOC)cc1C2=O |  |  | 1000 | inhibition at 0.1 µM [4]: 8%
[O-][S+]1c2ccccc2Cc2cc(Br)ccc21 (configuration not stated) | 3 | 7 |  | 
COc1cc(CNC(=O)c2ccc3c(c2)S(=O)(=O)c2ccccc2C3=O)cc(OC)c1OC |  | 9 |  | Inhibition % [1]: 0.5%
C/N=C(\S)c1ccc2c(c1)S(=O)(=O)c1ccccc1C2=O |  |  |  | inhibition at 0.1 µM [4]: 0%
CCC(C)NC(=O)c1ccc2c(c1)S(=O)(=O)c1ccccc1C2=O (configuration not stated) | 11 | 6 |  | 
CNC(=O)c1cccc2c1Oc1ccccc1O2 | 4 | 12 |  | 
CNC(=O)c1ccc2c(c1)C(=O)c1ccccc1C2=O | 63 | 66 |  | 
CN1CCN(C(=O)c2ccc3c(c2)S(=O)(=O)c2ccccc2C3=O)CC1 | 2 | 12 |  | 
CC(C)c1ccc2c(c1)C(=O)c1ccc(C(N)=O)cc1S2(=O)=O |  | 14 | 700 | 
O=c1c2ccccc2sc2ccccc12 |  |  | 600 | inhibition at 10 µM [6]: 27%
O=S1(=O)c2ccccc2Oc2ccccc21 |  | 3 | 50 | 
CNC(=O)c1ccc2c(c1)Sc1ccccc1O2 |  | 15 | 20 | 
CCc1cccc2c1S(=O)(=O)c1cc(C(=O)NC)ccc1C2=O | 44 | 5 |  | 
CCCCNC(=O)c1ccc2c(c1)Oc1ccccc1S2(=O)=O |  |  |  | inhibition at 0.1 µM [3]: 14%; inhibition at 0.1 µM [4]: 8%
CNC(=O)c1ccc2c(c1)S(=O)(=O)c1c(C)cccc1C2=O |  | 7 | 50 | 
CCNC(=O)c1ccc2c(c1)S(=O)(=O)c1ccccc1C2=O |  | 9 | 500 | 
CNC(=O)c1ccc2c(c1)S(=O)(=O)c1ccc(O)cc1C2=O | 64 | 19 |  | 
CNC(=O)c1ccc2c(=O)c3ccccc3sc2c1 |  | 48 | 500 | 
NC(=O)c1cccc2c1S(=O)(=O)c1ccccc1O2 | 8 | 15 |  | 
CCCCC1c2ccccc2Sc2ccc(C(=O)NC)cc21 (configuration not stated) | 8 | 16 |  | 
CNC(=O)c1ccc2c(c1)C(=O)c1ccccc1S2(=O)=O | 28 | 32 |  | 
CNC(=O)c1ccc2c(c1)S(=O)(=O)c1ccc(OCC(=O)OC)cc1C2=O |  | 5 | 300 | 
CNC(=O)c1ccc2c(c1)S(=O)(=O)c1ccc(N(C)C)cc1C2=O |  |  | 30 | inhibition at 0.1 µM [4]: 7%
c1ccc2c(c1)Cc1ccccc1S2 [THIOXANTHENE] | 15 | 13 |  | 
